Assay results collected from several papers.
Protocols differ between the studies behind these lines.
Target: Tyrosine-protein kinase SYK (SYK, Homo sapiens, UniProt P43405)

For `c1nc2c(Nc3ccc4c(c3)OCCO4)nc(Nc3ccc4c(c3)OCCO4)nc2[nH]1`, the activity vs control was 2% (enzyme activity; inhibitor; 10 µM).
`Oc1cccc(-c2nc(N3CCOCC3)c3oc4ncccc4c3n2)c1` has a remaining signal of 94.2% (cell-free assay; 0.5 µM).
`CCS(=O)(=O)c1cc2cc(C[C@](O)(CC(C)(C)c3ccc(F)cc3C(N)=O)C(F)(F)F)[nH]c2cn1` gave a remaining binding of 100% (cell-free assay; competition with immobilised ligand; 1 µM).
For `COc1cc2ncnc(Nc3ccc(Oc4ccccc4)c(C)c3C)c2cc1OC`, the inhibition was 4% (enzyme activity; inhibitor; 1 µM).
With `Oc1cccc(-c2nc(N3CCOCC3)c3oc4ncccc4c3n2)c1` the remaining activity was 69% (enzyme activity; inhibitor; 10 µM).
`COc1cc(Cl)c(C(=O)N[C@@H](CN[C@H]2CC[C@@H](N)CC2)Cc2ccc(C#N)cc2)cc1-c1ccc(CN[C@H](C)c2ccc(C)cc2)o1` has a remaining activity of 97% (enzyme activity; inhibitor; 1 µM).
`CN1CC(Oc2cnc(C#N)cc2-c2ccn3nc(NC(=O)C4CC4)cc3c2)C1` gave an inhibition of 1% (enzyme activity; inhibitor; 1 µM).
For `COc1cc(Nc2cnc(C#N)c(O[C@H](C)CN(C)C)n2)ncc1-c1cnn(C)c1`, the remaining activity was 63% (enzyme activity; inhibitor; radiometric; 10 µM).
`Cc1ccc(Nc2nccc(N(C)c3ccc4c(C)n(C)nc4c3)n2)cc1S(N)(=O)=O` gave an inhibition of 88% (enzyme activity; inhibitor; 10 µM).
The inhibition of `CNc1cccc2cc(C(=O)Nc3ccc(C(=O)O)cc3)c(=O)[nH]c12` is reported as 4% (enzyme activity; inhibitor; 10 µM).
With `CC(C)(C)c1nc(-c2cccc(NS(=O)(=O)c3c(F)cccc3F)c2F)c(-c2ccnc(N)n2)s1` the remaining activity was 111% (enzyme activity; inhibitor; radiometric; 1 µM).
`CS(=O)(=O)N1CCCC(NC(=O)[C@H](CCC2CCCCC2)NC(=O)c2ccc(CNc3ncnc4c3nnn4-c3ccccc3)cc2)C1` (some centres unmarked) gave a remaining binding of 88% (cell-free assay; competition with immobilised ligand; 0.1 µM).
The activity vs control of `Cc1cc(NC(=O)c2cccc3cc(-c4cccc5[nH]nc(N)c45)ccc23)ccc1F` is reported as 109% (enzyme activity; inhibitor; 0.1 µM).
With `COc1cc(/C=C/C(=O)CC(=O)/C=C/c2ccc(O)c(OC)c2)ccc1O` the activity vs control was 92% (enzyme activity; inhibitor; 1 µM).
With `O=C(CSc1nc2nccnc2c(=O)n1CCc1ccccc1)Nc1nccs1` the inhibition was 7% (enzyme activity; inhibitor; 10 µM).
The remaining activity of `Cc1sc(C(=O)NC2COC2)cc1-n1cc(NC(=O)Nc2c(F)cccc2Cl)cn1` is reported as 88.5% (enzyme activity; inhibitor; 10 µM).
With `Cc1c(C(=O)O)cc(-c2ccc(C3CCNCC3)cc2)c2ccc(-c3ccc(C(F)(F)F)cc3)cc12` the remaining binding was 100% (cell-free assay; competition with immobilised ligand; 1 µM).
With `COc1cc2c(Nc3ccc(Br)cc3F)ncnc2cc1OCC1CCN(C)CC1` the remaining signal was 101% (cell-free assay; 0.5 µM).
`FC(F)(F)Oc1cccc(-c2cnc3ccc(-c4ccncc4)nn23)c1` gave an activity vs control of 72% (enzyme activity; inhibitor; radiometric; 5 µM).
`CS(=O)(=O)NCC[C@H](NC(=O)c1cncc2c1cnn2-c1ccc(F)cc1)c1ccnc(S(C)(=O)=O)c1` has a remaining binding of 100% (cell-free assay; competition with immobilised ligand; 1 µM).
For `CC/C(=N\NC(=O)NCc1cccc(O)c1)c1ccc(O)c(C)c1O`, the inhibition was 3.3% (enzyme activity; inhibitor; 0.1 µM).
With `CC(C)(C)C(=O)c1sc(NC2CCCCC2)nc1N` the remaining activity was 111% (enzyme activity; inhibitor; 10 µM).
The remaining signal of `O=C1Nc2ccc(Cl)cc2C1=Cc1cc(Cl)c(O)c(Cl)c1` is reported as 93.3% (cell-free assay; 0.5 µM).
For `CNC(=O)c1cc(Oc2ccc(NC(=O)Nc3ccc(Cl)c(C(F)(F)F)c3)cc2)ccn1`, the inhibition was -6% (enzyme activity; inhibitor; 10 µM).
The remaining binding of `CCCOc1ccc([C@H]2[C@H](C(=O)O)[C@@H](c3ccc4c(c3)OCO4)CN2CC(=O)Nc2c(CC)cccc2CC)cc1` is reported as 100% (cell-free assay; competition with immobilised ligand; 1 µM).
The inhibition of `CN(C)C1CCN(CC#Cc2nn(C3CCCC3)c3nc(NCc4ccccc4)ncc23)C1` (centres unmarked) is reported as 2% (enzyme activity; inhibitor; FRET; 0.1 µM).
With `CC(=O)N1CCC(c2ccc(C(=O)NC3=NCCN3)cc2C(F)(F)F)CC1` the remaining binding was 100% (cell-free assay; competition with immobilised ligand; 1 µM).
For `Cn1c(=O)n(-c2ccc(C(C)(C)C#N)cc2)c2c3cc(-c4cnc5ccccc5c4)ccc3ncc21`, the remaining activity was 72% (enzyme activity; inhibitor; 10 µM).
With `O=C(O)[C@H]1[C@H](Cn2nnc3ccccc3c2=O)CC[C@@H]1C(=O)c1ccc(OCCC2CCOCC2)cc1` the remaining binding was 76% (cell-free assay; competition with immobilised ligand; 1 µM).
With `CC(C)(O)[C@H]1CC[C@H](Nc2ccc3ncc(-c4cccc(C(F)(F)F)c4)n3n2)CC1` the remaining activity was 72.3% (enzyme activity; inhibitor; 1 µM).
`Nc1cnc(N2CCc3cc(S(=O)(=O)Nc4c(F)cc(Cl)cc4F)cc(N4CCCC4=O)c32)nc1` has a remaining binding of 100% (cell-free assay; competition with immobilised ligand; 1 µM).
The remaining activity of `Nc1nc(NC2CCCCC2)sc1C(=O)c1ccccc1` is reported as 91% (enzyme activity; inhibitor; 10 µM).
